# Compound activity deposited in PubChem BioAssay by several laboratories.
# GASC-1 inh: inhibitors of GASC-1 histone demethylase, primary screen, biochemical, fluorescence, DELFIA europium; Lysine-specific demethylase 4C (Homo sapiens), Q9H3R0; GST-JMJD2C(1-420) H3K9me3 demethylation; inhibition, % at 2.35 µM; hit rate 0.069% among 330,000;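 active = more than half of a compound's replicate wells show inhibition beyond 50%, single wells judged on their own value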;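 also: signal counts dimethyl H3K9 product captured on neutravidin plate; 0% = median of DMSO wells and 100% = 0.3 times that DMSO median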
# CTSL1 counter: Fasciola hepatica cathepsin L1 inhibitors, primary screen, counter-screen for PFM18AAP inhibitor project, biochemical, QFRET, fluorogenic peptide substrate. recombinant F. hepatica cathepsin L1, Z-Leu-Arg-MCA fluorescence. AID 1906, 2009. inhibition, % at 5.96 µM. hit rate 0.49% among 300,000;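 active = inhibition above the mean of all tested compounds plus 3 SD, set per screening campaign, cut at about 17% in these data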;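 also: 0% = plate median of test compound wells and 100% = 1 µM Z-Phe-Ala-diazomethylketone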
# PP5 primary: PP5 phosphatase inhibitors, primary screen, biochemical, fluorescence. Serine/threonine-protein phosphatase 5 (Homo sapiens), P53041. purified PP5c, OMFP substrate fluorescence. inhibition, % at 6.7 µM. hit rate 0.18% among 320,000;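 active = inhibition above the campaign's mean inhibition across all tested compounds plus 3 SD, cut at about 9.5% in these data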;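 also: 0% = DMSO only and 100% = 100 µM cantharidin control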
# Target sequence (P53041 whole entry, looked up): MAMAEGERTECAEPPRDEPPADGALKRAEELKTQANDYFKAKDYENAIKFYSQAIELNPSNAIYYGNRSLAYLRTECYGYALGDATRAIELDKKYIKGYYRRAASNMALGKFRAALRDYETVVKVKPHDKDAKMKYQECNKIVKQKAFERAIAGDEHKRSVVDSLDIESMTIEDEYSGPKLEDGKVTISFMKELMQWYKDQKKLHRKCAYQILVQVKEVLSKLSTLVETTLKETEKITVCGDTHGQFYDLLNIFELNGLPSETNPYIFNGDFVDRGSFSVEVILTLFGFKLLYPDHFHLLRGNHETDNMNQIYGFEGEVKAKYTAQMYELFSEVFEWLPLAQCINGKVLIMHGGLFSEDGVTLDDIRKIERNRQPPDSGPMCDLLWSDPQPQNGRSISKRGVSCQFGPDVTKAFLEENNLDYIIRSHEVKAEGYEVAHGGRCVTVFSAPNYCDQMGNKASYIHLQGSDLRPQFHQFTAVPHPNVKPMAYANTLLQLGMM
# Cardio protect: cardioprotection against H2O2-induced cell death, primary screen, uHTS, H9c2 cells, ATPLite luminescence; protection from H2O2 cell death, % at 20 µM; H9c2 cardiomyocytes, H2O2 injury protection, 2 h; hit rate 0.63% among 360,000;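 active = compounds giving at least 50% protection of heart cells from peroxide-induced death in the single-dose screen, raw or plate-pattern-corrected value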;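 also: 0% = DMSO wells with peroxide and 100% = DMSO wells without peroxide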
# p-CIP stab down: p/CIP-EGFP fusion destabilizers, primary screen, fluorescence, F442A cells; 16 h; decrease of EGFP signal, % at 10 µM; hit rate 0.01% among 290,000;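 active = EGFP signal decrease of at least 30% at 10 µM or well 3 SD below plate mean, unless failing retest; inactive = the rest, including hits failing retest or dose response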
# T cruzi repl: inhibitors of intracellular T. cruzi growth, primary screen, luminescence, NIH3T3 host cells. T. cruzi beta-gal in NIH3T3, 90 h. inhibition, % (concentration not given with the values). hit rate 1.4% among 300,000. AID 1885, 2009;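 active = mean inhibition across valid replicates above about 55%, limit read from the data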;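 also: signal also drops with host cell toxicity which is not excluded here; 0% = plate median of DMSO wells and 100% = zero luminescence signal; higher percent means less beta-gal luminescence so fewer parasites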
#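 System: Mouse NIH/3T3 fibroblasts infected with β-gal-expressing T. cruzi Tulahuen C4 | Quantity: NIH/3T3 cells, 5,000 per well | Reagent: 5000 reporter trypomastigotes per well | Dosing: Compound pinned at 50 nL/well, DMSO | Schedule: 3 h host attachment, then at least 90 h co-culture | Detection: GalScreen luminescence, 60 min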
# An asterisk follows results filed as active; ? = inconclusive; · = no result given. A selection: hits, their analogues and other compounds. The true share with any hit is near 2.4%.
SMILES,GASC-1 inh,CTSL1 counter,PP5 primary,Cardio protect,p-CIP stab down,T cruzi repl
O=C(Nc1ccc2c(c1)CCC2)C1CCN(c2ncccn2)CC1,-3.1,2.7,-1.1,-4.0,1.2,-3.3
Cc1ccc(N/C(N)=N/c2nc(C)cc(N3CCCCC3)n2)c(C)c1,-10.1,0.6,1.2,-26.4,14.9,68.9*
Oc1c(Br)cc(Br)cc1C=Nc1cccnc1,4.8,0.5,-2.2,51.7*,-6.5,14.1
COc1ccc(NC(=O)CCc2nc3ccccc3c(=O)[nH]2)cc1S(=O)(=O)N1CCCCC1,9.7,·,·,92.6*,·,·
CCOC(=O)N1CCN(S(=O)(=O)c2ccc(C(=O)NNc3nc4c(C)cccc4s3)cc2)CC1,44.2,0.4,4.7,50.4*,-1.2,44.5
O=C(N/N=C/c1cc(Cl)cc(Cl)c1O)c1ccncc1,-6.1,5.2,4.3,50.5*,-15.1,?
NS(=O)(=O)c1ccc(CNC(=O)Cn2nc(C(F)F)cc2C(F)F)cc1,-1.6,·,-2.4,-1.3,·,·
CC1CCCN(C(=O)Cc2cn(Cc3cccc(Cl)c3)c3ccccc23)C1 (configuration not stated),12.6,0.1,0.8,-9.7,-3.0,54.5*
Cc1cccc(NC(=O)c2ccc([N+](=O)[O-])s2)n1,3.1,1.4,2.5,-6.5,-10.3,64.7*
CCOC(=O)C1(Cc2ccccc2)CCN(Cc2cnc(N3CCOCC3)s2)CC1,-22.7,-1.0,1.3,5.4,-3.2,58.8*
CC(C)Oc1ccc(C(=O)NC2CCN(Cc3ccccc3)CC2)cc1,2.4,4.6,0.2,6.6,0.6,32.9
CC(C)(C)c1ccccc1NC(=O)CN1C(=O)NC2(CCCCCC2)C1=O,1.1,·,2.4,4.8,·,·
COc1ccc(-n2cc(CNCCc3cscn3)c(-c3ccccc3Cl)n2)cc1,51.5*,-0.5,2.4,·,-9.2,-9.6
c1ccc(Nc2cccc3c(Nc4ccccc4)cccc23)cc1,-0.2,-1.9,-1.5,-15.2,-2.3,56.1*
COc1cc(C2/C(=C(\O)c3ccc4c(c3)OCCO4)C(=O)C(=O)N2Cc2ccco2)cc(OC)c1OC (configuration not stated),-1.7,·,·,-4.8,0.3,·
CCc1cc2c(SCC(=O)N3CCN(C(=O)c4cccs4)CC3)ncnc2s1,·,·,·,0.3,·,·
Cc1cccc2c1NC(=O)C2=O,·,·,·,3.5,·,·
O=C(N/N=C/c1cn(-c2ccccc2)nc1-c1cccnc1)c1ccc(F)cc1,2.9,0.2,3.0,70.8*,-3.6,-7.5
O=C(N/N=C1\CCSc2ccc(F)cc21)c1cccnc1,-6.3,-1.9,0.3,26.7,-4.5,-1.6
CN(N=Cc1ccccc1)C(=S)Nc1ccccc1,·,·,·,0.7,·,·
CC(OC(=O)c1cccc(-n2cnnn2)c1)C(=O)Nc1ccc(N(C)C)cc1 (configuration not stated),-6.8,-8.1,0.0,1.5,·,11.0
OC(CNCCNc1ncccc1C(F)(F)F)Cn1ccc2ccccc21 (configuration not stated),6.0,3.1,-0.1,-2.9,0.9,23.5
CN(C)CCN(C(=O)c1ccc(S(=O)(=O)N(C)c2ccccc2)cc1)c1nc2cc3c(cc2s1)OCCO3,-6.5,-1.2,-0.7,9.1,-0.9,?
Cc1cccc(OCCCC(=O)N2CCCCCC2)c1C,-7.9,·,·,-1.1,7.3,-3.8
O=C(CN1CCOCC1)NCc1cc([N+](=O)[O-])ccc1O,-16.3,-3.1,2.1,2.9,5.9,-9.9
Cc1noc(C)c1NC(=O)N(C)C[C@@H]1OCc2cn(nn2)CCCC(=O)N([C@H](C)CO)C[C@H]1C,·,·,·,-1.3,·,·
CCC(C)NCCOCCOc1ccc(Br)cc1 (configuration not stated),-11.1,0.2,-0.1,3.5,-1.4,65.6*
